# Test results from ChEMBL document CHEMBL4152290, “1H-Benzo[d]imidazoles and 3,4-dihydroquinazolin-4-ones: Design, synthesis and antitubercular activity” (Eur J Med Chem, 2018).
# Experiments:
# [1] = Stability of the compound in PBS containing 10% DMSO at 25 degC measured after 6 hrs by HPLC analysis; format: physicochemical; details: buffer
# [2] = species: Danio rerio; experiment: Cardiotoxicity in Zebrafish AB embryos assessed as heart beat rate at 3 uM measured at 5 days post fertilization by stereomicroscopic method (reference value: 148.1 to 158.2 bpm); format: organism-based; details: in vivo, 120 h
# [3] = Cytotoxicity against African green monkey Vero assessed as cell viability at 10 ug/ml after 72 hrs by MTT assay (reference value: 100%); format: cell-based; details: chlorocebus sabaeus, Vero cells; read-out: Activity
# Procedure, shortened: (§1)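 Cells were grown in DMEM with 10% heat-inactivated FBS and penicillin-streptomycin, seeded at 2×10^3/well (HepG2, HaCat) or 1×10^3/well (Vero), then left 24 h. Compound was applied at 10 µg/mL final (2% DMSO) for 72 h at 37 °C, 5% CO2. MTT 1 mg/mL was added for 3 h, formazan dissolved in DMSO, and A595 read. Viability is expressed relative to 2% DMSO wells; mean ± SEM, triplicates, three independent experiments.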
# [4] = Selectivity index, ratio of cytotoxic concentration for human HepG2 cells by neutral red uptake assay to MIC for Mycobacterium tuberculosis H37Rv ATCC 27294; format: toxicity; details: read-out: Selectivity Index
# [5] = species: Danio rerio; experiment: Toxicity in Zebrafish AB embryos assessed as morphological alteration by measuring effect on ocular distance at 3 to 20 uM measured at 2 to 5 days post fertilization by stereomicroscopic method; format: organism-based; details: in vivo
# Procedure, shortened: (§2)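 AB embryos are treated from 2 hpf to 5 dpf at 3.0, 15.0 and 20.0 µM in fish water with 1% DMSO, at 28 °C. Controls are fish water and 1% DMSO. Larvae are photographed under a stereomicroscope (3×) at 2 and 5 dpf, n = 30. Body length (µm), ocular distance (µm) and eye surface area (µm²) are measured from the images.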
# [6] = Cytotoxicity against human HepG2 cells assessed as cell viability at 10 ug/ml after 72 hrs by neutral red uptake assay (reference value: 100%); format: cell-based; details: read-out: Activity
# Procedure, shortened: (§3)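 Seeding was 2×10^3/well for HepG2 and HaCat and 1×10^3/well for Vero. After 24 h, cells received 10 µg/mL final (2% DMSO) for 72 h at 37 °C, 5% CO2. They were washed with PBS, given neutral red 25 µg/mL in serum-free medium for 3 h, washed, and extracted 30 min with acetic acid/EtOH/water 1:50:49. A540 was read. Viability is relative to 2% DMSO controls; mean ± SEM, three experiments in triplicate.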
# [7] = Selectivity index, ratio of cytotoxic concentration for human HaCaT cells by MTT assay to MIC for Mycobacterium tuberculosis H37Rv ATCC 27294; format: toxicity; details: read-out: Selectivity Index
# [8] = Selectivity index, ratio of cytotoxic concentration for African green monkey Vero cells by neutral red uptake assay to MIC for Mycobacterium tuberculosis H37Rv ATCC 27294; format: toxicity; details: read-out: Selectivity Index
# [9] = Stability of the compound in PBS containing 10% DMSO at 37 degC measured after 6 hrs by HPLC analysis; format: physicochemical; details: read-out: Stability
# [10] = species: Danio rerio; experiment: Toxicity in Zebrafish AB embryos assessed as morphological alteration by measuring effect on body length of larvae at 3 to 20 uM measured at 2 to 5 days post fertilization by stereomicroscopic method; format: organism-based; details: in vivo; procedure, shortened: as §2
# [11] = Selectivity index, ratio of cytotoxic concentration for African green monkey Vero cells by MTT assay to MIC for Mycobacterium tuberculosis H37Rv ATCC 27294; format: toxicity; details: read-out: Selectivity Index
# [12] = species: Danio rerio; experiment: Cardiotoxicity in Zebrafish AB embryos assessed as heart beat rate at 20 uM measured at 2 days post fertilization by stereomicroscopic method (reference value: 128.7 to 146.3 bpm); format: organism-based; details: in vivo, 48 h
# [13] = Stability of the compound in PBS containing 10% DMSO at 37 degC measured immediately by HPLC analysis; format: physicochemical; details: read-out: Stability
# [14] = Stability of the compound in PBS containing 10% DMSO at 37 degC measured after 9 hrs by HPLC analysis; format: physicochemical; details: PBS containing 10% DMSO; read-out: Stability
# [15] = Stability of the compound in PBS containing 10% DMSO at 25 degC measured immediately by HPLC analysis; format: physicochemical; details: read-out: Stability
# [16] = Stability of the compound in PBS containing 10% DMSO at 37 degC measured after 3 hrs by HPLC analysis; format: physicochemical; details: read-out: Stability
# [17] = species: Danio rerio; experiment: Cardiotoxicity in Zebrafish AB embryos assessed as heart beat rate at 20 uM measured at 5 days post fertilization by stereomicroscopic method (reference value: 148.1 to 158.2 bpm); format: organism-based; details: in vivo, 120 h
# [18] = Cytotoxicity against human HaCaT cells assessed as cell viability at 10 ug/ml after 72 hrs by MTT assay (reference value: 100%); format: cell-based; details: read-out: Activity; procedure, shortened: as §1
# [19] = Selectivity index, ratio of cytotoxic concentration for human HepG2 cells by MTT assay to MIC for Mycobacterium tuberculosis H37Rv ATCC 27294; format: toxicity; details: read-out: Selectivity Index
# [20] = Stability of the compound in PBS containing 10% DMSO at 37 degC measured after 12 hrs by HPLC analysis; format: physicochemical; details: read-out: Stability
# [21] = species: Danio rerio; experiment: Induction of neurological impairment in Zebrafish AB embryos assessed as alteration in locomotor activity by measuring swimming activity at 3 to 20 uM measured at 5 days post fertilization; format: organism-based; details: in vivo, 120 h
# Procedure, shortened: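 Larvae were exposed from 2 hpf in fish water with 1% DMSO. At 5 dpf each larva was placed singly in a well of water or treatment solution. After 1 min acclimation, it was video-tracked for 5 min at 15 positions/s, and distance travelled was scored.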
# [22] = test system: Mycobacterium tuberculosis; experiment: Antitubercular activity against Mycobacterium tuberculosis H37Rv ATCC 27294 after 7 days by resazurin dye based assay; format: functional; details: H37Rv ATCC 27294, 168 h
# Procedure, shortened: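 Resazurin microtiter MIC in 7H9 with 10% ADC. Two-fold dilutions from 1 mg/mL DMSO stocks span 25.0–0.05, 10.0–0.02 or 0.02–0.0004 µg/mL, with 2.5% DMSO final. Inoculum is bead-declumped culture grown in 7H9/10% OADC/0.05% Tween 80, diluted to OD600 0.006. Plates run 7 days at 37 °C, then 0.01% resazurin for 48 h. MIC is the lowest concentration preventing the blue-to-pink change. Three independent tests.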
# [23] = species: Danio rerio; experiment: Cardiotoxicity in Zebrafish AB embryos assessed as heart beat rate at 15 uM measured at 5 days post fertilization by stereomicroscopic method (reference value: 148.1 to 158.2 bpm); format: organism-based; details: in vivo, 120 h
# [24] = species: Danio rerio; experiment: Toxicity in Zebrafish AB embryos assessed as morphological alteration by measuring effect on surface area of eyes at 3 to 20 uM measured at 2 to 5 days post fertilization by stereomicroscopic method; format: organism-based; details: in vivo; procedure, shortened: as §2
# [25] = Cytotoxicity against African green monkey Vero assessed as cell viability at 10 ug/ml after 72 hrs by neutral red uptake assay (reference value: 100%); format: cell-based; details: chlorocebus sabaeus, Vero cells; read-out: Activity; procedure, shortened: as §3
# [26] = species: Danio rerio; experiment: Cardiotoxicity in Zebrafish AB embryos assessed as heart beat rate at 3 uM measured at 2 days post fertilization by stereomicroscopic method (reference value: 128.7 to 146.3 bpm); format: organism-based; details: in vivo, 48 h
# [27] = species: Danio rerio; experiment: Cardiotoxicity in Zebrafish AB embryos assessed as heart beat rate at 15 uM measured at 2 days post fertilization by stereomicroscopic method (reference value: 128.7 to 146.3 bpm); format: organism-based; details: in vivo, 48 h
# [28] = Stability of the compound in PBS containing 10% DMSO at 25 degC measured after 9 hrs by HPLC analysis; format: physicochemical; details: buffer
smiles,measurement,setting,value
CC1CCC(NC(=O)CSc2nc3ccccc3c(=O)[nH]2)CC1 (stereo not drawn),Stability,[1],97%
same,Activity,[2],147.7 bpm
same,"viability at 72 h, 10 ug/ml",[3],84%
same,selectivity ratio,[4],≤ 32
same,Activity,[5],Non-Toxic
same,"viability at 72 h, 10 ug/ml",[6],96%
same,selectivity ratio,[7],≤ 32
same,selectivity ratio,[8],≤ 32
same,remaining at 6 h,[9],59%
same,Activity,[10],Non-Toxic
same,selectivity ratio,[11],≤ 32
same,Activity,[12],146.4 bpm
same,remaining at 0 h,[13],100%
same,remaining at 9 h,[14],69%
same,remaining at 0 h,[15],100%
same,remaining at 3 h,[16],80%
same,Activity,[17],152.2 bpm
same,"viability at 72 h, 10 ug/ml",[18],95%
same,selectivity ratio,[19],≤ 32
same,remaining at 12 h,[20],70%
same,Activity,[21],Non-Toxic
same,MIC,[22],0.24 µM
same,Activity,[23],150.3 bpm
same,Activity,[24],Non-Toxic
same,"viability at 72 h, 10 ug/ml",[25],95%
same,Activity,[26],122.3 bpm
same,Activity,[27],127.2 bpm
same,Stability,[28],99%
